# Calls of active or inactive are those of the source. No cut-off for these calls is given here. Where a SMILES comes first, the peptide text is derived from it. [ ]: non-standard residue; d: D form. The star is where a group is joined. Palmitoyl = CCCCCCCCCCCCCCCC(=O)*; βAla = NCCC(=O)O
# Assays:
# [1] = tested on: Middle East respiratory syndrome-related coronavirus; assay: Binding affinity to MERS-CoV spike protein synthetic peptide HR1P at 75 uM incubated for 30 mins by Coomassie blue R250 staining based native polyacrylamide gel electrophoresis method
# Summary of the method: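 Equimolar mix with HR1P (150 μM each) in 10 mM phosphate pH 7.4, 30 min at 25 °C; diluted 1:1 in β-alanine–formic acid sample buffer, run on 15% β-alanine–formic acid gel at pH 3.4 (90 V then 150 V, 2.5 h); Coomassie R250 stain.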
# [2] = Inhibition of MERS-CoV spike protein-mediated cell-cell fusion in 293T/MERS/EGPF cells assessed as reduction in cell fusion incubated for 4 hrs by inverted fluorescence microscopy; type: cell-based, Middle East respiratory syndrome-related coronavirus
# Summary of the method: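 Huh-7 cells expressing DPP4 plated 5 × 10^4/well, 5 h at 37 °C; serially diluted peptide added, then 293T cells carrying MERS-CoV S and EGFP (or EGFP-only control cells), 1 × 10^4/well. After 4 h coculture at 37 °C, fused and unfused effector cells counted by fluorescence microscopy.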
# [3] = Cytotoxicity in human HuH7 cells assessed as reduction in cell viability incubated for 48 hrs by CCK8 assay; type: cell-based, Huh-7
# Summary of the method: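 Huh-7 cells (1 × 10^5 cells/mL suspension seeded) grown 12 h at 37 °C, 5% CO2, then serially diluted peptide added for 48 h; untreated blank and Triton X-100 controls. CCK-8 added for 2 h, absorbance at 450 nm.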
# [4] = tested on: Influenza A virus; assay: Antiviral activity against Influenza A virus (A/Puerto Rico/8/1934(H1N1)) infected in HEK293T cells assessed as inhibition of viral replicon activity incubated for 30 hrs by dual-Glo luciferase assay; type: functional, organism-based; settings: HEK-293T
# Summary of the method: (§1)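 HEK293T cells (2.5 × 10^4/well) transfected with plasmids for NP, PB1, PB2, PA plus p0LN-S-Luc firefly and pRL-SV40 Renilla reporters; serially diluted compound added 6 h post-transfection, luciferase read after 30 h by Dual-Glo. Activity = firefly/Renilla ratio; % inhibition normalized to positive and negative controls, curve-fitted; three independent measurements.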
# [5] = tested on: Influenza A virus; assay: Antiviral activity against influenza A virus Hong Kong/8/1968(H3N2) infected in HEK293T cells assessed as inhibition of viral replicon activity incubated for 30 hrs by dual-Glo luciferase assay; type: functional, organism-based; settings: HEK-293T; summary of the method: as §1
# [6] = Cytotoxicity in MDCK cells assessed as reduction in cell viability incubated for 72 hrs by cell-titer-Glo cell viability assay; type: cell-based, Canis lupus familiaris; settings: dog
# [7] = tested on: Influenza A virus; assay: Inhibition of influenza A virus infected in MDCK cells assessed as inhibition of viral load treated with compound at 2 to 5 hrs post-infection by RT-qPCR method based time of addition assay; type: functional, organism-based
# Summary of the method: (§2)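 MDCK cells (2.0 × 10^5/well) washed with PBS, virus adsorbed (MOI 0.05) 60 min at 4 °C, washed, then compound present only during 0–10, 0–2, 2–5, 5–8 or 8–10 h postinfection; cultured in fresh medium to 10 h, total RNA extracted, viral load by absolute one-step RT-qPCR; triplicate, versus PBS control.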
# [8] = tested on: Influenza A virus; assay: Inhibition of influenza A virus infected in MDCK cells assessed as inhibition of viral load treated with compound at 8 to 10 hrs post-infection by RT-qPCR method based time of addition assay; type: functional, organism-based; summary of the method: as §2
# [9] = target: Hemagglutinin (Influenza A virus (A/Puerto Rico/8/1934(H1N1))) (UniProt P03452); assay: Inhibition of Influenza A virus (A/Puerto Rico/8/1934(H1N1)) Hemagglutinin 1-induced aggregation of chicken erythrocytes at 0.05 to 100 uM
# [10] = target: Hemagglutinin (Influenza A virus (A/Puerto Rico/8/1934(H1N1))) (UniProt P03452); assay: Inhibition of Influenza A virus (A/Puerto Rico/8/1934(H1N1)) Hemagglutinin 2-mediated hemolysis of chicken erythrocytes at acidic pH conditions
# [11] = tested on: Influenza A virus; assay: Binding affinity to influenza A virus hemagglutinin 2 synthetic peptide N66 at 75 uM incubated for 30 mins by Coomassie blue R250 staining based native polyacrylamide gel electrophoresis method
# Summary of the method: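 Equimolar mix with N66 (150 μM each) in sodium acetate/phosphate/NaCl pH 5.0, 30 min at 30 °C; neutralized with 200 mM Tris pH 8.5, diluted 1:1 in Tris-glycine sample buffer, run on 15% Tris-glycine gel, running buffer pH 8.8 (90 V then 150 V, 2.5 h); Coomassie R250 stain.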
# [12] = tested on: Influenza A virus; assay: Binding affinity to influenza A virus hemagglutinin 2 synthetic peptide N66 assessed as changes in alpha-helical structures at 10 uM at pH 5 by CD spectroscopy
# Summary of the method: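 Peptides at 10 μM final. HR1P incubated with test peptide 30 min at 25 °C in 10 mM phosphate, pH 7.4; N66 30 min at 30 °C in 10 mM sodium acetate/10 mM sodium phosphate/150 mM NaCl, pH 5.0; measured at 25 °C. Mean residue ellipticity; helicity from −33000 deg cm2 dmol−1 = 100%.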
# [13] = tested on: Middle East respiratory syndrome-related coronavirus; assay: Binding affinity to MERS-CoV spike protein synthetic peptide HR1P assessed as melting temperature at 10 uM at pH 7.4 by CD spectroscopy
# Summary of the method: (§3)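 Thermal unfolding by CD at 222 nm, 10–90 °C at 2 °C/min. Samples held 10 μM peptide: for HR1P in 10 mM phosphate pH 7.4; for N66 in 10 mM sodium acetate with 10 mM sodium phosphate and 150 mM NaCl, pH 5.0.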
# [14] = tested on: Influenza A virus; assay: Binding affinity to influenza A virus hemagglutinin 2 synthetic peptide N66 assessed as melting temperature at 10 uM at pH 5 by CD spectroscopy; summary of the method: as §3
# [15] = tested on: Middle East respiratory syndrome-related coronavirus; assay: Binding affinity to MERS-CoV spike protein synthetic peptide HR1P at pH 7.4 by sedimentation velocity analysis
# Summary of the method: (§4)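 Complexes at 150 μM final: with HR1P 30 min at 25 °C in 10 mM phosphate pH 7.4; with N66 30 min at 30 °C in sodium acetate/phosphate/NaCl pH 5.0. Sedimentation velocity at 280 nm, 3000 then 60000 rpm, 25 °C; c(s) distribution and molecular weight derived.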
# [16] = tested on: Influenza A virus; assay: Binding affinity to influenza A virus hemagglutinin 2 synthetic peptide N66 at pH 5 by sedimentation velocity analysis; summary of the method: as §4
# [17] = Solubility in pure water at 2 mg by HPLC-UV method; type: physicochemical
# [18] = tested on: Rattus norvegicus; assay: MRT (0 to t) in Sprague-Dawley rat at 5 mg/kg, iv administered as single dose by LC-MS/MS analysis; type: ADME, organism-based; settings: in vivo
# [19] = Half life in Sprague-Dawley rat at 5 mg/kg, iv administered as single dose by LC-MS/MS analysis; type: ADME, organism-based; settings: in vivo
# [20] = tested on: Rattus norvegicus; assay: Clearance in Sprague-Dawley rat at 5 mg/kg, iv administered as single dose by LC-MS/MS analysis; type: ADME, organism-based; settings: in vivo
# [21] = Cmax in Sprague-Dawley rat at 5 mg/kg, iv administered as single dose by LC-MS/MS analysis; type: ADME, organism-based; set-up: dose 5 mg/kg, route intravenous; settings: in vivo
# [22] = tested on: Rattus norvegicus; assay: Volume of distribution at steady state in Sprague-Dawley rat at 5 mg/kg, iv administered as single dose by LC-MS/MS analysis; type: ADME, organism-based; settings: in vivo
# [23] = tested on: Influenza B virus; assay: Antiviral activity against Influenza B virus (B/Lee/40); type: functional, organism-based; settings: B/Lee/1940
# [24] = tested on: Influenza A virus; settings: Hong Kong/8/1968(H3N2), 0.1 to 1000 uM
# Sequence of Hemagglutinin (Influenza A virus (A/Puerto Rico/8/1934(H1N1))) (P03452 whole entry): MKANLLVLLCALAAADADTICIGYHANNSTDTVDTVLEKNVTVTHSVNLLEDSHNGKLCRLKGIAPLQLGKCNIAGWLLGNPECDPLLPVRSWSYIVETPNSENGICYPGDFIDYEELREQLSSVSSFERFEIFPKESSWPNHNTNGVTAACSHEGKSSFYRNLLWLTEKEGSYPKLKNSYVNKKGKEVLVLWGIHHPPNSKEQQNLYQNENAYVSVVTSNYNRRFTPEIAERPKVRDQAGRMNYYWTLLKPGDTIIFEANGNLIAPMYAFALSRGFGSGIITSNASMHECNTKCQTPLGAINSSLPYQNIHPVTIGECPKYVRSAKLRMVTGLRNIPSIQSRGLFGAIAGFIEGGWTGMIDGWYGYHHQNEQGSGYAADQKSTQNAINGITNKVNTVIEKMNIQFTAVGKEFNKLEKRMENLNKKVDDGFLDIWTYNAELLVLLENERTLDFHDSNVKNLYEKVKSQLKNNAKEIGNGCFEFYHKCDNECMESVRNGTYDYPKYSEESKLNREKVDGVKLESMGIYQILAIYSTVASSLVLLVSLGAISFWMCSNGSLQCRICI
compound,measurement,setting,value
CCCCCCCCCCCCCCCC(=O)NCCCC[C@H](NC(=O)CCNC(=O)[C@H](CCCCN)NC(=O)[C@H](CCCCN)NC(=O)[C@H](CCC(N)=O)NC(=O)[C@@H](NC(=O)[C@H](CCC(=O)O)NC(=O)[C@H](CCC(=O)O)NC(=O)[C@@H](NC(=O)[C@H](CCCCN)NC(=O)[C@H](CCCCN)NC(=O)[C@H](CCC(N)=O)NC(=O)[C@@H](NC(=O)[C@H](CCC(=O)O)NC(=O)[C@H](CCC(=O)O)NC(=O)[C@@H](NC(=O)[C@H](CCCCN)NC(=O)[C@H](CCCCN)NC(=O)[C@H](CCC(N)=O)NC(=O)[C@@H](NC(=O)[C@H](CCC(=O)O)NC(=O)[C@H](CCC(=O)O)NC(=O)[C@@H](NC(=O)[C@H](CCCCN)NC(=O)[C@H](CCCCN)NC(=O)[C@H](CCC(N)=O)NC(=O)[C@@H](NC(=O)[C@H](CCC(=O)O)NC(=O)[C@H](CCC(=O)O)NC(=O)[C@@H](NC(=O)[C@H](CCCCN)NC(=O)[C@H](CCCCN)NC(=O)[C@H](CCC(N)=O)NC(=O)[C@@H](NC(=O)[C@H](CCC(=O)O)NC(=O)[C@H](CCC(=O)O)NC(=O)[C@@H](NC(C)=O)[C@@H](C)CC)[C@@H](C)CC)[C@@H](C)CC)[C@@H](C)CC)[C@@H](C)CC)[C@@H](C)CC)[C@@H](C)CC)[C@@H](C)CC)[C@@H](C)CC)[C@@H](C)CC)C(N)=O (Ac-IEEIQKKIEEIQKKIEEIQKKIEEIQKKIEEIQKK[βAla]K(Palmitoyl)-NH2),Activity,[1],Active
same,EC50,[2],110 nM
same,CC50 at 48 h,[3],> 100000 nM
same,EC50,[4],1730 nM
same,EC50,[5],700 nM
same,CC50 at 72 h,[6],> 100000 nM
same,inhibition,[7],inactive
same,inhibition,[8],inactive
same,inhibition,[9],inactive
same,inhibition,[10],Active
same,Activity,[11],Active
same,Activity,[12],Active
same,Tm,[13],> 90 °C
same,Tm,[14],83.1 °C
same,Activity,[15],Active
same,Activity,[16],Active
same,solubility,[17],8870 µg/mL
same,MRT(t),[18],4.1 h
same,half-life,[19],6.6 h
same,CL,[20],0.345 mL/min/kg
same,Cmax,[21],97.6 µg/mL
same,Vdss,[22],0.1978 L/kg
same,EC50,[23],1870 nM
same,inhibition,[24],inactive

# Source: ChEMBL document CHEMBL4196194, “De Novo Design of α-Helical Lipopeptides Targeting Viral Fusion Proteins: A Promising Strategy for Relatively Broad-Spectrum Antiviral Drug Discovery” (J Med Chem, 2018)
